Values after ≈ are worked out from the molar mass of the structure shown. Where two headings read alike, the source gives them in different places.
Tests used:
[1] = tested on: HL-60 (leukemia promyelocytic); settings: read-out: Cell culture IC50; HL-60, referential compounds; cited from earlier work
WM-115 (human melanoma) [2] = settings: read-out: Cell culture IC50; WM-115, referential compounds; cited from earlier work
[3] = tested on: NALM-6 (leukemia lymphoblastic); settings: read-out: Cell culture IC50; NALM-6, referential compounds; cited from earlier work
E. faecalis ATCC 29212 = assay: MIC and MBC by broth microdilution, subculture on agar; type: cell-based, Enterococcus faecalis; settings: for MBC/MFC: second line per compound, subculture on agar 24 h, 37 °C; for MIC: Enterococcus faecalis, ATCC29212
How it was run: (§1)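 EUCAST broth microdilution used Mueller-Hinton broth for bacteria and phenol-red-free RPMI-1640 for Candida. Test compound ran at a final 31.2–1000 μg ml−1, from 80 mg ml−1 DMSO stocks, with DMSO ≤1.25%. […] For MBC/MFC, 10 μl from the MIC, 2× and 4× MIC wells was plated on agar for 24 h at 37 °C. Done in duplicate, 2 sets.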

[4] = tested on: NALM-6 (leukemia lymphoblastic); assay: Anticancer activity, MTT assay; type: cell-based, human; settings: for IC50: Homo sapiens, NALM-6, 48 h, read-out: Cell culture IC50; for anticancer activity in words: NALM-6
How it was run: (§2)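 Human leukaemia (HL-60, NALM-6) or melanoma (WM-115) cells were exposed to the test compound for 46 h, then given MTT for a further 2 h. Fresh DMSO stocks were diluted in complete medium, with DMSO ≤0.2%. Untreated cells served as control. IC50 was taken from concentration–response curves, as mean ± SD of 4 experiments.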

S. aureus ATCC 29213 = assay: MIC and MBC by broth microdilution, subculture on agar; type: cell-based, Staphylococcus aureus; settings: for MBC/MFC: S. aureus ATCC 29213, second line per compound, subculture on agar 24 h, 37 °C; for MIC: Staphylococcus aureus, ATCC29213
How it was run: as §1

P. vulgaris ATCC 8427 = assay: as above; type: cell-based, Proteus vulgaris; settings: for MBC/MFC: P. vulgaris ATCC 8427, second line per compound, subculture on agar 24 h, 37 °C; for MIC: Proteus vulgaris, ATCC8427
How it was run: as §1

P. aeruginosa ATCC 25619 = assay: as above; type: cell-based; settings: Pseudomonas aeruginosa, ATCC25619
How it was run: as §1

C. albicans ATCC 10231 = assay: MIC and MFC by broth microdilution, subculture on agar; type: cell-based, Candida albicans; settings: for MBC/MFC: C. albicans ATCC 10231, second line per compound, subculture on agar 24 h, 37 °C; for MIC: Candida albicans, ATCC10231
How it was run: as §1

[5] = tested on: HL-60 (leukemia promyelocytic); assay: Anticancer activity, MTT assay; type: cell-based, human; settings: for IC50: Homo sapiens, HL-60, 48 h, read-out: Cell culture IC50; for anticancer activity in words: HL-60
How it was run: as §2

[6] = tested on: Supercoiled plasmid pUC57 DNA; assay: Cleavage of pUC57 DNA, agarose gel electrophoresis; type: biochemical; settings: 37 °C, 24 h, pH 7.2, gel electrophoresis
How it was run: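 Supercoiled pUC57 plasmid (4634 bp) in 10 mM Tris–HCl/50 mM NaCl, pH 7.2, was incubated with the test compound (50, 100, 200, 300, 400 μM) at 37 °C for 24 h. Samples ran on 1% agarose at 75 V in TAE, were stained with Midori green and imaged under UV. Band intensities gave the fraction of each DNA form. Control was DNA with matching DMSO in buffer. Done in triplicate.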

[7] = tested on: S. epidermidis ATCC 12228; assay: MIC and MBC by broth microdilution, subculture on agar; type: cell-based, Staphylococcus epidermidis; settings: for MIC: Staphylococcus epidermidis, ATCC12228
How it was run: as §1

WM-115 (human melanoma) [8] = assay: Anticancer activity, MTT assay; type: cell-based; settings: for IC50: Homo sapiens, WM-115, 48 h, read-out: Cell culture IC50
How it was run: as §2

[9] = tested on: human foreskin fibroblasts HFF-1 (ATCC-SCRC-1041); assay: Cytotoxicity on normal fibroblasts, MTT reduction assay; type: cell-based; settings: for metabolic activity higher than untreated control cells: HFF-1, low concentrations 3.9–31.2 μM
How it was run: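 HFF-1 fibroblasts were seeded at 1 × 10^5/well in DMEM with 15% FCS and pen/strep and grown 48 h (37 °C, 5% CO2). They were exposed 24 h to the test compound (25 mM DMSO stocks; final 3.9–500 μM). Cells were washed and given MTT (1.5 mg ml−1) for 2 h. Formazan was dissolved overnight in 20% SDS in DMF/water and read at 550 nm. Viability is relative to 2% DMSO control; IC50 came from trend-line equations. Two experiments, duplicates each.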

| Compound | MBC/MFC (E. faecalis ATCC 29212; E. faecalis ATCC 29212) | MIC (E. faecalis ATCC 29212) | IC50 [4] | MBC/MFC (S. aureus ATCC 29213) | MIC (S. aureus ATCC 29213) | MBC/MFC (P. vulgaris ATCC 8427) | MIC (P. vulgaris ATCC 8427) | MIC (P. aeruginosa ATCC 25619) | MBC/MFC (C. albicans ATCC 10231) | MIC (C. albicans ATCC 10231) | IC50 [5] | effect on supercoiled plasmid DNA (cleavage of Form I) [6] | MIC [7] | IC50 (WM-115 (human melanoma) [8]) | other results |
| --- | --- | --- | --- | --- | --- | --- | --- | --- | --- | --- | --- | --- | --- | --- | --- |
| N.N.O=C([O-])C1(C(=O)[O-])CCC1.[Pt+2] [Carboplatin] |  |  |  |  |  |  |  |  |  |  |  |  |  |  | IC50 [1]: 4.3 ± 1.3 µM; IC50 (WM-115 (human melanoma) [2]): 422 ± 50.2 µM; IC50 [3]: 0.7 ± 0.2 µM |
| N.N.[Cl][Pt][Cl] [Cisplatin] |  |  |  |  |  |  |  |  |  |  |  |  |  |  | IC50 [1]: 0.8 ± 0.1 µM; IC50 (WM-115 (human melanoma) [2]): 18.2 ± 4.3 µM; IC50 [3]: 0.7 ± 0.3 µM |
| Cc1cc(C)n(C(N)=S)n1 [Compound 1a, 1-[amino(thioxo)methyl]-3,5-dimethyl-1H-pyrazole] | >1000 µg/mL | > 1000 µg/mL | 569 ± 21.9 µM | >1000 µg/mL | > 1000 µg/mL | >1000 µg/mL | > 1000 µg/mL | > 1000 µg/mL | >1000 µg/mL | > 1000 µg/mL | 584 ± 84.3 µM | did not affect the DNA | > 1000 µg/mL | > 1000 µM |  |
| CCc1cc(CC)n(C(N)=S)n1 [Compound 1b, 1-[amino(thioxo)methyl]-3,5-diethyl-1H-pyrazole] | >1000 µg/mL | > 1000 µg/mL | 469 ± 44.4 µM | >1000 µg/mL | 1000 µg/mL (≈ 5.46 mM) | 1000 µg/mL (≈ 5.46 mM) | 1000 µg/mL (≈ 5.46 mM) | > 1000 µg/mL | 1000 µg/mL (≈ 5.46 mM) | 1000 µg/mL (≈ 5.46 mM) | 506 ± 47.1 µM | did not affect the DNA | > 1000 µg/mL | 481 ± 39.4 µM |  |
| NC(=S)n1nc(-c2ccccc2)cc1O [Compound 1c, 1-[amino(thioxo)methyl]-5-hydroxy-3-phenyl-1H-pyrazole] | >1000 µg/mL | 500 µg/mL (≈ 2.28 mM) | 152 ± 26.7 µM | >1000 µg/mL | 1000 µg/mL (≈ 4.56 mM) | >1000 µg/mL | > 1000 µg/mL | > 1000 µg/mL | >1000 µg/mL | > 1000 µg/mL | 618 ± 32 µM |  | 62.5 µg/mL (≈ 0.285 mM) | 752 ± 118 µM |  |
| Cc1cc(O)n(C(N)=S)n1 [Compound 1d, 1-[amino(thioxo)methyl]-5-hydroxy-3-methyl-1H-pyrazole] | >1000 µg/mL | 250 µg/mL (≈ 1.59 mM) | 615 ± 60.9 µM | >1000 µg/mL | 1000 µg/mL (≈ 6.36 mM) | >1000 µg/mL | > 1000 µg/mL | > 1000 µg/mL | >1000 µg/mL | > 1000 µg/mL | 779 ± 125 µM | did not affect the DNA | 250 µg/mL (≈ 1.59 mM) | 90.9 ± 10.2 µM |  |
| Cc1cc(C)n(C(N)=S)n1.Cc1ccc(C(C)C)cc1.[Cl][Ru][Cl] [Compound 2a] | 125 µg/mL |  |  | 125 µg/mL |  | >1000 µg/mL |  |  |  |  |  | no influence |  |  | metabolic activity higher than untreated control cells [9]: 39–45% |
| Cc1ccc(C(C)C)cc1.Cc1ccc(C(C)C)cc1.[Cl][Ru][Cl].[Cl][Ru][Cl] [Dimer, dichloro(p-cymene)ruthenium(II)dimer, reference compound] | >1000 µg/mL |  |  | >1000 µg/mL |  | >1000 µg/mL |  |  | >1000 µg/mL |  |  | no effect |  |  | anticancer activity in words [4]: inactive; anticancer activity in words [5]: inactive; anticancer activity in words (WM-115 (human melanoma) [8]; WM-115): inactive |
| [(η^6-p-cymene)Ru(1-[amino(thioxo)methyl]-3,5-diethyl-1H-pyrazole)Cl2 [Compound 2b] | 62.5 µg/mL |  |  | 125 µg/mL |  | >1000 µg/mL |  |  |  |  |  | cleavage the DNA Form I into Form II and Form III |  |  | metabolic activity higher than untreated control cells [9]: 39–45% |
| [(η^6-p-cymene)Ru(1-[amino(thioxo)methyl]-5-hydroxy-3-methyl-1H-pyrazole) Cl2 [Compound 2d] | 1000 µg/mL |  |  | 500 µg/mL |  | 1000 µg/mL |  |  | >1000 µg/mL |  |  | cleavage the DNA Form I into Form II and Form III |  |  | anticancer activity in words [4]: inactive; viability of HFF-1 cells ([9]; HFF-1, 24 h, over tested range 3.9–500 μM): ≥ 80%; anticancer activity in words [5]: inactive; activity stronger than cisplatin (fold, from IC50 values) (WM-115 (human melanoma) [8]; WM-115): above 2 fold |
| [(η^6-p-cymene)Ru(1-[amino(thioxo)methyl]-5-hydroxy-3-phenyl-1H-pyrazole)Cl2 [Compound 2c] | <31.2 µg/mL |  |  | 62.5 µg/mL |  | >1000 µg/mL |  |  | >1000 µg/mL |  |  | no influence |  |  | activity (MIC) stronger than ligand 1c (E. faecalis ATCC 29212; E. faecalis ATCC 29212): > 16 fold; activity (MIC) stronger than ligand 1c ([7]; S. epidermidis ATCC 12228): more than 2 fold |

Reference: paper PMC9075995 (RSC Advances, 2019)
